IC50 and Ki data for 2 compounds are collected here from BindingDB's records for doi:10.1016/j.bmc.2012.05.040 (Imperial College, 2012).

Molecules are shown by their SMILES.

For assay [1], the target named is T1, Receptor-type tyrosine-protein phosphatase beta (Homo sapiens, UniProt P23467). Nature of the assay: Inhibition of PTP-beta receptor using 3-O-Methylfluorescein phosphate as substrate incubated for 10 mins prior to substrate addition by fluorometry. The procedure, abridged:
(§1)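 OMFP phosphatase assay, 20 °C, in 100 mM Tris pH 7.4 with 2 mM DTT. OMFP is taken from a 20 mM DMSO stock and diluted in 1% DMSO. It is used near each enzyme's KM, which is determined beforehand. Enzyme and arylstibonate are preincubated 10 min at RT, then OMFP is added. OMF release is read by fluorescence (ex 485, em 525 nm). Dose-response curves give IC50.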

The target of assay [2] is T1, Receptor-type tyrosine-protein phosphatase beta. The assay can be described thus: Inhibition of PTP-beta receptor using […] as substrate by colorimetric analysis.
The target in assay [3] is T2, M-phase inducer phosphatase 1 (Homo sapiens, UniProt P30304).
T2 sequence (P30304 whole entry): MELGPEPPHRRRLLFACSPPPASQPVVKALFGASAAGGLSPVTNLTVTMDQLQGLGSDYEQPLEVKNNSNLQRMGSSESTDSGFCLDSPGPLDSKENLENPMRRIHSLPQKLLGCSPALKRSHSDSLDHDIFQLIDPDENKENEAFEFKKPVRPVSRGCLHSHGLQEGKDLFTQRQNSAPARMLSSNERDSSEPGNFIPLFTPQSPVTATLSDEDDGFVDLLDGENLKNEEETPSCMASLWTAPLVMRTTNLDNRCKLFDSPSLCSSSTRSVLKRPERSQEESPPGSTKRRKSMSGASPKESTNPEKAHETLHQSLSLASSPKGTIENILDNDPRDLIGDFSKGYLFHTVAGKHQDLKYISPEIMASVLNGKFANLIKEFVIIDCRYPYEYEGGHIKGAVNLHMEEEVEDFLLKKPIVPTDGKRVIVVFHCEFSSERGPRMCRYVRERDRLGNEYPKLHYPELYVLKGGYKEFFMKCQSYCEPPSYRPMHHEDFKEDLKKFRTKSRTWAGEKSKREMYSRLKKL
Nature of the assay: Inhibition of N-terminal His-tagged Cdc25a catalytic domain expressed in Escherichia coli BL21(DE3) using 3-O-Methylfluorescein phosphate as substrate incubated for 10 mins prior to substrate addition by fluorometry. The procedure, abridged: as §1

Assay [4] addresses T3, M-phase inducer phosphatase 2 (Homo sapiens, UniProt P30305).
T3 sequence (P30305 whole entry): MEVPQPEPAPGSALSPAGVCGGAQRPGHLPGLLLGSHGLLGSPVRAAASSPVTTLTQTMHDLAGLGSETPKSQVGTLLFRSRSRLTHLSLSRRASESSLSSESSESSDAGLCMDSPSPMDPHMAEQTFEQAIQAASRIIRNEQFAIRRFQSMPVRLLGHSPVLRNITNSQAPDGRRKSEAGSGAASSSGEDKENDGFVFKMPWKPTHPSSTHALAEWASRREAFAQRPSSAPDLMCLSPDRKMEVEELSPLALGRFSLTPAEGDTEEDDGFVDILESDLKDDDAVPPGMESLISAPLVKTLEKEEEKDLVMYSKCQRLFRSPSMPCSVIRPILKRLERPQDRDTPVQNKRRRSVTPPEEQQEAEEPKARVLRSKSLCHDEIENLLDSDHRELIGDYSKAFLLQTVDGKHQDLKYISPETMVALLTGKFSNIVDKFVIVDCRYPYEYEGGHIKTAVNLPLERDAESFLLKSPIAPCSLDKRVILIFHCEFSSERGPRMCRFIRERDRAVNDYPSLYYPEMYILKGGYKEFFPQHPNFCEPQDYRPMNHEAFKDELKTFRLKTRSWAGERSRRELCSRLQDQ
Nature of the assay: Inhibition of N-terminal His-tagged Cdc25b catalytic domain expressed in Escherichia coli BL21(DE3) using 3-O-Methylfluorescein phosphate as substrate by secondary plot analysis. A digest of the protocol:
(§2)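 Steady-state kinetics of the Cdc25a and Cdc25b catalytic domains with varying OMFP and several arylstibonate concentrations. Run at 20 °C in 100 mM Tris pH 7.4 with 2 mM DTT, after a 10 min RT enzyme–inhibitor preincubation. Fluorescence read at ex 485/em 525 nm. Michaelis–Menten plots give apparent Km and Vmax; secondary plots give Ki.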

In assay [5] the target is T4, Tyrosine-protein phosphatase non-receptor type 1 (Homo sapiens, UniProt P18031).
T4 sequence (P18031 whole entry): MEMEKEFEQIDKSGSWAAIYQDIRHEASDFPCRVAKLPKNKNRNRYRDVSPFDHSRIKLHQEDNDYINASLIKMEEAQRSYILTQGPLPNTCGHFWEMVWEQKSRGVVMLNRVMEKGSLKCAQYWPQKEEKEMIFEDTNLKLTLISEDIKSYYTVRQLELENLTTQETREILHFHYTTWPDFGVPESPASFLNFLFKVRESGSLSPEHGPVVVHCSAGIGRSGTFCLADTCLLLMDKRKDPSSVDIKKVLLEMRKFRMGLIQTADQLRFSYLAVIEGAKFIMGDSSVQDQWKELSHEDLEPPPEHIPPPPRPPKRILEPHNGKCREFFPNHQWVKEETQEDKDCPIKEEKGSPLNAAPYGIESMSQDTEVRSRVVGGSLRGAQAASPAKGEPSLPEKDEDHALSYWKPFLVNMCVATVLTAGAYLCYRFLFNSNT
The assay can be described thus: Inhibition of PTP1B using 3-O-Methylfluorescein phosphate as substrate incubated for 10 mins prior to substrate addition by fluorometry. The procedure, abridged:
as §1

Assay [6] has as its target Phosphatidylinositol 3,4,5-trisphosphate 3-phosphatase and dual-specificity protein phosphatase PTEN (Homo sapiens, UniProt P60484). The assay can be described thus: Inhibition of human PTEN using 3-O-Methylfluorescein phosphate as substrate incubated for 10 mins prior to substrate addition by fluorometry. The procedure, abridged:
as §1

The target of assay [7] is T2, M-phase inducer phosphatase 1. The assay can be described thus: Inhibition of N-terminal His-tagged Cdc25a catalytic domain expressed in Escherichia coli BL21(DE3) using 3-O-Methylfluorescein phosphate as substrate by secondary plot analysis. The procedure, abridged:
as §2

Assay [8] concerns the target T3, M-phase inducer phosphatase 2. Nature of the assay: Inhibition of N-terminal His-tagged Cdc25b catalytic domain expressed in Escherichia coli BL21(DE3) using 3-O-Methylfluorescein phosphate as substrate incubated for 10 mins prior to substrate addition by fluorometry. A digest of the protocol: as §1
For assay [9], the target named is Dual specificity protein phosphatase 3 (Homo sapiens, UniProt P51452). The assay can be described thus: Inhibition of human recombinant His-tagged VHR using 3-O-Methylfluorescein phosphate as substrate incubated for 10 mins prior to substrate addition by fluorometry. The procedure, abridged: as §1
Dual specificity protein phosphatase 3, sequence (P51452 whole entry): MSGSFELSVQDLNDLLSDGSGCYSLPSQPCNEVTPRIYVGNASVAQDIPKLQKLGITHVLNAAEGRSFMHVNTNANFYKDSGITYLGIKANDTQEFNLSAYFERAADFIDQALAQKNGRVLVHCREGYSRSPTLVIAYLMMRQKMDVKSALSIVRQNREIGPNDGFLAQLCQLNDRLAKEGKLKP
In assay [10] the target is T5, M-phase inducer phosphatase 3 (Homo sapiens, UniProt P30307).
T5 sequence (P30307 whole entry): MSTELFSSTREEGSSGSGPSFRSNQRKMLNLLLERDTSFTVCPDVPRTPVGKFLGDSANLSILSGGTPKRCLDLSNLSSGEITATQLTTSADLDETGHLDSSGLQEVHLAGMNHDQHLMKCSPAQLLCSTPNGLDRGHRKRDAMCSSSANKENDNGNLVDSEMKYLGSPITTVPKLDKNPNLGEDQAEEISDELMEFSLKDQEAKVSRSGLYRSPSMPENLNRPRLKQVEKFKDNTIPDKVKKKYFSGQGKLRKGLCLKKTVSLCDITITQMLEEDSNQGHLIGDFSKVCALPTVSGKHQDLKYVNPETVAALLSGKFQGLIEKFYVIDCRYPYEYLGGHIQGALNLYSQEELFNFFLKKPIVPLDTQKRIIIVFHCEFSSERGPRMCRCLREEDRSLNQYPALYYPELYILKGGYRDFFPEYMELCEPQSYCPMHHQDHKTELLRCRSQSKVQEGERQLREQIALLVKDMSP
Nature of the assay: Inhibition of N-terminal His-tagged Cdc25c catalytic domain expressed in Escherichia coli BL21(DE3) using 3-O-Methylfluorescein phosphate as substrate incubated for 10 mins prior to substrate addition by fluorometry. The procedure, abridged:
as §1

The target of assay [11] is T6, Dual specificity protein phosphatase 6 (Homo sapiens, UniProt Q16828).
T6 sequence (Q16828 whole entry): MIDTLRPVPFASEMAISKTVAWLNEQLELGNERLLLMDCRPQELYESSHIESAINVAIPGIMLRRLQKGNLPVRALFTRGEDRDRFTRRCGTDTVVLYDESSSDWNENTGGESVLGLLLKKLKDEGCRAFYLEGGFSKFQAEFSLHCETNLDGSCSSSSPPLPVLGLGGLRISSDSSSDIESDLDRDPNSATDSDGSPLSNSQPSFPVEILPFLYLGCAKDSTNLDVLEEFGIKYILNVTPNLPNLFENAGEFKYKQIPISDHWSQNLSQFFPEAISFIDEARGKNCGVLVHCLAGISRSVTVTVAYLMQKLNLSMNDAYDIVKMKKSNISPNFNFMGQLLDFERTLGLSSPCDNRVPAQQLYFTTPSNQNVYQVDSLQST
Nature of the assay: Inhibition of MKP3 using 3-O-Methylfluorescein phosphate as substrate incubated for 10 mins prior to substrate addition by fluorometry. A digest of the protocol:
as §1

Assay [12] concerns the target T7, Phosphatidylglycerophosphatase and protein-tyrosine phosphatase 1 (Homo sapiens, UniProt Q8WUK0).
T7 sequence (Q8WUK0 whole entry): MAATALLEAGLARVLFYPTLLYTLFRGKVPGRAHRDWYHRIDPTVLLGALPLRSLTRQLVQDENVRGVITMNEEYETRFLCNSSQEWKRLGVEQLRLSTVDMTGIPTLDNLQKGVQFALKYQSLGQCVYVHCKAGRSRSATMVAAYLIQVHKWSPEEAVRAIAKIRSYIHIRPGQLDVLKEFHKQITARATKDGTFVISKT
The assay can be described thus: Inhibition of PTPMT1 using 3-O-Methylfluorescein phosphate as substrate incubated for 10 mins prior to substrate addition by fluorometry. A digest of the protocol:
as §1

T1 sequence (P23467 whole entry): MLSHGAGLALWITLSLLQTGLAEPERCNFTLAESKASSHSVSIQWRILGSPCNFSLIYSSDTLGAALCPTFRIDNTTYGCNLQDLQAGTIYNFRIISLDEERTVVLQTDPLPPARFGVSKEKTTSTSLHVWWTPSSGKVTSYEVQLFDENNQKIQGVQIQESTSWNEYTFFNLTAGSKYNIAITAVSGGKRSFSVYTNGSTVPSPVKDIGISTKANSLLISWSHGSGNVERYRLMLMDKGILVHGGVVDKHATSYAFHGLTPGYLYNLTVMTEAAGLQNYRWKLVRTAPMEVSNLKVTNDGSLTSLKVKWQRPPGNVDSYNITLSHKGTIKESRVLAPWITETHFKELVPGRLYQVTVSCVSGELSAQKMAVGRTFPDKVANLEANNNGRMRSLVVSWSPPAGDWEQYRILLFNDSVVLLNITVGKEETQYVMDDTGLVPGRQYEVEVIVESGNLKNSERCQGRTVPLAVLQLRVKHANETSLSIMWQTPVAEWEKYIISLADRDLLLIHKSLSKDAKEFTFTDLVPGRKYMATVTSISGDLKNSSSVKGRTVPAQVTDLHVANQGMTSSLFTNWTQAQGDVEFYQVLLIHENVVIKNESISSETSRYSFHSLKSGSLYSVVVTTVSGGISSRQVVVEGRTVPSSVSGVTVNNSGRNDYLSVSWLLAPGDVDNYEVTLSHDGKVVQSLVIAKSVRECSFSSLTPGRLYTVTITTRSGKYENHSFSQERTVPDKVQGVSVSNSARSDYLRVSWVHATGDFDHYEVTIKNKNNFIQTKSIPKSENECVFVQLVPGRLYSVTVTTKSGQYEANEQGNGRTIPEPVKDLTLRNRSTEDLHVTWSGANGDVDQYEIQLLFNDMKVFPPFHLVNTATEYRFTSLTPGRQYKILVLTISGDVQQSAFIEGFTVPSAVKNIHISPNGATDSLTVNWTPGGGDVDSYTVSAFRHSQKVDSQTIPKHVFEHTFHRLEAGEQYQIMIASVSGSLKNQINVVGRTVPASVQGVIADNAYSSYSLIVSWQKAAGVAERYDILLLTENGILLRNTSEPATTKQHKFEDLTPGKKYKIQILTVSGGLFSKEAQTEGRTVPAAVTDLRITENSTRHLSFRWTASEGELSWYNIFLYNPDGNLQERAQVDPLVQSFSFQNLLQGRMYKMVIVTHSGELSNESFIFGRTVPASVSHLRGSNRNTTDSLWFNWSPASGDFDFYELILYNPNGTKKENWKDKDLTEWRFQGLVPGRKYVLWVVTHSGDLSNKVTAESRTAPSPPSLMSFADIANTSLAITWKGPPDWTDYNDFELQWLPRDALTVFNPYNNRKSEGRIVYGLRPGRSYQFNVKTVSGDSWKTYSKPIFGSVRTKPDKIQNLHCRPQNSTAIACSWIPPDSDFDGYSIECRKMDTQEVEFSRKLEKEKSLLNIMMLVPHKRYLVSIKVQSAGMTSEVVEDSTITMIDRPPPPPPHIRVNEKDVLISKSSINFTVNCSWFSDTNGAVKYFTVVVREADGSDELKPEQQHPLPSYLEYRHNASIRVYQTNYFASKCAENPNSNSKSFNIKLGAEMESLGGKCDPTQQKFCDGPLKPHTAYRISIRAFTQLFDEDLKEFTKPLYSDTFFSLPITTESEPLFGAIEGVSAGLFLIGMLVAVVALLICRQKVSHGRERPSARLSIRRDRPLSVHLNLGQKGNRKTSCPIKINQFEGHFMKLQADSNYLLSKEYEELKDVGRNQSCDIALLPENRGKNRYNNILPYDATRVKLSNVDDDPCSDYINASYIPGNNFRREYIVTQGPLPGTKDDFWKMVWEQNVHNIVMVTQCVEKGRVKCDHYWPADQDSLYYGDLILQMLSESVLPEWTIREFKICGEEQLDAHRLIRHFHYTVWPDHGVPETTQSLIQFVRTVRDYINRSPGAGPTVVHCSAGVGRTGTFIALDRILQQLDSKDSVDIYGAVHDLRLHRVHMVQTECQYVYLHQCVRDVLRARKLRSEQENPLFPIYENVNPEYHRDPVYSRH
Phosphatidylinositol 3,4,5-trisphosphate 3-phosphatase and dual-specificity protein phosphatase PTEN, sequence (P60484 whole entry): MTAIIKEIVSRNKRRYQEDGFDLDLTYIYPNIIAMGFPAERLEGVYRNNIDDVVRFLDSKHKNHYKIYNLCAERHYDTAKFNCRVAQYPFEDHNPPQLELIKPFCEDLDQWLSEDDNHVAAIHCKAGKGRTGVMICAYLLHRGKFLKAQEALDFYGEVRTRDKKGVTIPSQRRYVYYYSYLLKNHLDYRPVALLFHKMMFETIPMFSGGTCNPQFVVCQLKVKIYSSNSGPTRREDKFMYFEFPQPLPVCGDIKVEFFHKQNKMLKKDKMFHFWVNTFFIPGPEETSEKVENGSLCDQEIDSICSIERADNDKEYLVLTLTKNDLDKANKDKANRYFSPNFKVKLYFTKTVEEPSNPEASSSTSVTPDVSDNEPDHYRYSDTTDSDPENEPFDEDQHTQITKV

For the compound `O=C(O)CCc1ccc[c]([Sb](=[O])([OH])[OH])c1`, the half-inhibitory concentration (IC50) in assay [1] was 1.62 µM; in [2] it was 0.1 µM; in [3] it was 3.15 µM; in assay [5] it was above 100 µM; in assay [6], 8.87 µM; in assay [8], 5.67 µM. Moreover, the IC50 was above 100 µM in assay [9], above 100 µM in assay [10], above 100 µM in assay [11] and 13.4 µM in assay [12]. For the same compound, the inhibition constant (Ki) in assay [4] came to 4.7 µM; in [7] it was 1.7 µM.

`O=C(O)/C=C/c1ccc[c]([Sb](=[O])([OH])[OH])c1` [(2E)-3-{3-[dihydroxy(oxo)--stibanyl]phenyl}prop-2-enoic acid]: the IC50 was found to be 0.77 µM in assay [1]; 0.1 µM in assay [2]; 0.11 µM in assay [3]; 7.93 µM in [5]; 10 µM in assay [6]; 0.6 µM in assay [8]. Also, the IC50 is above 10 µM in assay [9], above 10 µM in assay [10], above 10 µM in [11] and 1.62 µM in assay [12]. In addition, the figures for the Ki in assay [4] and in [7] were 0.369 µM and 0.072 µM, respectively.
